Experimental data pooled from the literature.
Target: Mitogen-activated protein kinase kinase kinase 19 (MAP3K19, Homo sapiens, UniProt Q56UN5)
Residues used in one study (Q56UN5 1-1328): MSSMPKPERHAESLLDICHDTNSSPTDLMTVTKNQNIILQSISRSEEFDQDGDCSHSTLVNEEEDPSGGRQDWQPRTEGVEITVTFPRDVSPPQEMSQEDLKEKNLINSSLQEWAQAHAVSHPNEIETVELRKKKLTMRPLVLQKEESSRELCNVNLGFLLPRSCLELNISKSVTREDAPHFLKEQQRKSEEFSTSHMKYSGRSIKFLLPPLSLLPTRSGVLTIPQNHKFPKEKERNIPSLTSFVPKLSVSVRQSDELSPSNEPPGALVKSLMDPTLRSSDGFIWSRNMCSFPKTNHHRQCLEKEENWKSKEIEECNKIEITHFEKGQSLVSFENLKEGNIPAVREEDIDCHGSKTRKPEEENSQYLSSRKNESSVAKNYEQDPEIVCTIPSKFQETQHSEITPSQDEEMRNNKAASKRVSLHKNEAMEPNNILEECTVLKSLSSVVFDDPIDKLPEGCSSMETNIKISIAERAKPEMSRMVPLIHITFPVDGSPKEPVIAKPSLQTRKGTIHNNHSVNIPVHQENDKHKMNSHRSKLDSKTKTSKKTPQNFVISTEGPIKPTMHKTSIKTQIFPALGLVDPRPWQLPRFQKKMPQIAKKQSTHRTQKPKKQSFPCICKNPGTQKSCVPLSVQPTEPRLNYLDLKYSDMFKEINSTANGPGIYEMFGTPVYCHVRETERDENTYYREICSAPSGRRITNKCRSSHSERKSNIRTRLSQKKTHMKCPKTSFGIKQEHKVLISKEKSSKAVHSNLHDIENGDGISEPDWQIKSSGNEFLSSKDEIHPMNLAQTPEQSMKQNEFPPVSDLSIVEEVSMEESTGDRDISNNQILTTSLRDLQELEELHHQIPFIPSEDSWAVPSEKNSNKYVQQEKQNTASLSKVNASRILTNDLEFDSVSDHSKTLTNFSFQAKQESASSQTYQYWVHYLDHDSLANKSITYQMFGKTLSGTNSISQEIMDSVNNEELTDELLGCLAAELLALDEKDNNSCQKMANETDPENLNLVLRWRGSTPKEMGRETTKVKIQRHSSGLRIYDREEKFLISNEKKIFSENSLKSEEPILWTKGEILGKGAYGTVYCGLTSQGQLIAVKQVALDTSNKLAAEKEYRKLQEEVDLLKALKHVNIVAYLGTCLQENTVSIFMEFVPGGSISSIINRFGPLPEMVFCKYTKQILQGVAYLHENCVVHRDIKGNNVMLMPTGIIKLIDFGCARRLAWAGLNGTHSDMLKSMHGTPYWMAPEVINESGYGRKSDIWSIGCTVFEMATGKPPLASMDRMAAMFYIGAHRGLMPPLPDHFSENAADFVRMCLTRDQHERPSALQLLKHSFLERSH

SMILES	test	conditions	remaining binding [%]
COc1ccnn2ncc(-c3ccnc(N(C)C)n3)c12	binding	1 µM	54
O=C(NCCCC1CCCCC1)c1ccc(CNC(=O)c2cnn(-c3ccccc3)c2C(F)(F)F)cc1	cell-free assay, competition with immobilised ligand	0.1 µM	89
O=C(c1ccc(Nc2ncc(Cl)c(-c3cc4ccccc4s3)n2)cc1)N1CCC(N2CCCC2)CC1	binding, competition with immobilised ligand	1 µM	0
Cc1cnn2ncc(-c3ccnc(N(C)C)n3)c2c1	binding	1 µM	75
O=C(NCC1CCOCC1)c1n[nH]cc1NC(=O)c1c(F)cccc1F	binding, competition with immobilised ligand	1 µM	52
COc1ccc2c(c1)O[C@@H](c1ccc(OC)c(OC)c1)C[C@H]2NC(=O)C1(c2ccc3c(c2)OC(F)(F)O3)CC1	cell-free assay, competition with immobilised ligand	1 µM	83
O=C(NCCCN1CCOCC1)c1ccc(Nc2nccc(-c3cc4ccccc4s3)n2)cc1	binding, competition with immobilised ligand	1 µM	0.1
Cc1cc(NC(=O)c2cccc(S(F)(F)(F)(F)F)c2)cc(-n2ccn3nc(-c4cccnc4)cc23)c1	cell-free assay, competition with immobilised ligand	1 µM	100
COc1cnc(Nc2cccc(S(N)(=O)=O)c2)nc1N1CCN(c2ccccc2)CC1	binding, competition with immobilised ligand	1 µM	71
O=C(NCCCN1CCOCC1)c1ccc(Nc2ncc(Cl)c(-c3ccc(Cl)s3)n2)cc1	binding, competition with immobilised ligand	1 µM	0
CCCOc1ccc([C@@H]2[C@@H](C(=O)O)[C@H](c3ccc4c(c3)OCO4)CN2CC(=O)Nc2c(CC)cccc2CC)cc1	cell-free assay, competition with immobilised ligand	1 µM	93
CCN1CCN(Cc2ccc(C(=O)Nc3ccc(C)c(Oc4ccc5c(c4)CC(=O)N5)c3)cc2C(F)(F)F)CC1	binding, competition with immobilised ligand	1 µM	100
C[C@@H]1CCN(c2nccc(-c3cnn4ncccc34)n2)C1	binding	1 µM	79
CC(=O)C1=C(C)N(c2cccc(C(F)(F)F)c2)C(=O)N[C@@H]1c1ccc(C#N)nc1	cell-free assay, competition with immobilised ligand	1 µM	93
COc1ncc2cc3ccccc3nc2c1C#N	cell-free assay, competition with immobilised ligand	5 µM	81
N[C@@H]1CCN(c2nccc(-c3cnn4ncccc34)n2)C1	binding	1 µM	76
Cc1cc(-n2nc(Cc3cc(F)cc(C(F)(F)F)c3)nc2C)ccc1C(N)=O	cell-free assay, competition with immobilised ligand	1 µM	98
CC1CCCN1c1nccc(-c2cnn3ncccc23)n1 (stereo not drawn)	binding	1 µM	95
C=CC(=O)N1CCC(C(=O)NCC(=O)N2CCN(c3nc(-c4cnc(N)nc4C(F)F)nc(N4CCOCC4)n3)CC2)CC1	binding, competition with immobilised ligand	1 µM	42
CN(C)c1nccc(-c2cnn3ncccc23)n1	binding	1 µM	50
COc1cnc(Nc2cccc(S(N)(=O)=O)c2)nc1N1CCN(c2ccccc2)C(=O)C1	binding, competition with immobilised ligand	1 µM	32
